Results: PubChem BioAssay
Active and inactive are the calls of the source.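 How the source made its calls, unless noted: active means fluorescence slope higher than the sample average by over 3 SD (cut at about -0.22 in these data, passing the limit was not always enough); inactive means the rest.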

Tests used:
[1] = inhibitors of TNFa-induced NFkB p65 translocation, primary screen, imaging, HUVEC, MLSMR starter and 10KST1 sets (AID 438;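 active means inhibition above 20% together with a positive visual image hit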;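 further: compound added about 3h40 before a 20 min TNFalpha stimulation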;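 on inhibition: signal is the nuclear over cytoplasmic p65 intensity ratio per well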); details: HUVEC TNFa-induced p65 nuclear translocation; cell count: measured here: nuclei count (cytotoxicity indicator), at 2.08 µM; inhibition: at 2 µM, stronger effect = higher value, 0% TNFa-plus-vehicle, 100% no-TNFa wells
[2] = endothelial E-selectin expression blockers – imaging, HUVEC, immunofluorescence, MLSMR starter and 10KST1 sets, primary screen (AID 487;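 active means visually confirmed hit in the image check and inhibition above 20%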;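 on inhibition: signal is fraction of cell area covered by stained E-selectin grains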;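 on nuclei count: 100% = median nuclei count of all wells on the same plate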); details: HUVEC TNFalpha-induced E-selectin immunofluorescence imaging, at 2 µM; inhibition: stronger effect = higher value; nuclei count: measured here: cell number, toxicity
[3] = Primary imaging screen for DUSP6 inhibitors that restore phospho-Erk in transfected HeLa cells, chemical complementation (AID 609;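 active means compounds giving at least 50% inhibition in the cell-based MKP-3 phosphatase rescue imaging test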;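 on inhibition: phospho-Erk level distribution per well compared with pooled transfected vehicle control wells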); details: HeLa MKP-3 transfected, phospho-Erk imaging KS statistic, at 10 µM, cells stimulated with TPA for 15 min
[4] = target: Dual specificity protein phosphatase 6 (Homo sapiens) (UniProt Q16828); assay: as above; details: HeLa MKP-3 transfected, phospho-Erk imaging KS statistic; at 10 µM; stronger effect = higher value; cells stimulated with TPA for 15 min
[5] = target: Voltage-gated potassium channel subunit beta-2 (Rattus norvegicus) (UniProt P62483); assay: inhibitors of rat Kvbeta2 reductase activity – biochemical, NADPH fluorescence, primary screen (AID 622); details: recombinant KvBeta, 4-cyanobenzaldehyde reduction, at 10 µM, stronger effect = higher value;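 further: slope of raw intensity against log time taken from 70 to 1610 s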
[6] = target: Voltage-gated potassium channel subunit beta-2 (Rattus norvegicus) (UniProt P62483); assay: enhancers of rat Kvbeta2 NADPH turnover – biochemical, NADPH fluorescence, primary screen (AID 623;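 active means NADPH fluorescence slope more negative than the mean of all samples by about 3 SD, 99.7% confidence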;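 further: fluorescence intensity change per second fitted from 20 to 320 s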); details: Recombinant KvBeta, NADPH fluorescence decrease slope, 10 min; at 10 µM; stronger effect = lower value
[7] = target: Muscarinic acetylcholine receptor M4 (Homo sapiens) (UniProt P08173); assay: M4-linked GIRK flux change, two-sided – cell-based, HEK293 M4/GIRK, thallium flux, BTC-AM, M4 allosteric agonist project, primary screen (AID 625;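 active means fluorescence slope after compound addition differing from the mean of all tested samples at 99.7% confidence, mostly higher but some lower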;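 further: thallium influx through GIRK channels coupled to M4 in HEK293 cells with BTC-AM dye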); details: at 10 µM, actives lie on both sides
How it was run: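 Material: HEK293 cells with M4 receptor and GIRK channels; Times: cells overnight at 37 °C, BTC-AM loading 1 h, reads 2 min total; Technique: kinetic BTC-AM fluorescence sampled at 1 Hz, 10 s pre-addition baseline; Read-out basis: slope over 15–24 s of trace normalized to starting intensity; Controls: carbachol positive, DMSO negative.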

[8] = inhibitors of larval lipid processing in zebrafish, primary screen, whole organism, PED6 fluorescence, gall bladder and intestine (AID 686;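 active means a full or partial loss of lipid-probe fluorescence in the fish gall bladder, intestine or both, judged by eye; inactive means no fluorescence loss, or compound toxic to the fish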;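 further: larvae 5 to 7 days old with five fish per well; signal comes from phospholipase A2 cleavage of quenched PED6 carried via bile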); details: Zebrafish larvae PED6 lipid processing, fluorescence scoring; screened at 20 µM (by protocol)
How it was run: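 Incubation: overnight exposure of larvae to compound plus PED6 / Test system: live zebrafish larvae aged 5-7 days, whole organism / Amount: 5 larvae per well / Read-out basis: visual per-well fluorescence inhibition score / Signal: visual fluorescence microscopy scoring of gall bladder, gut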

[9] = loss of swimming-algae plug formation – whole organism, Chlamydomonas reinhardtii, WT vs cilia-less mutant, absorbance, 96-well, primary screen (AID 463189;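 active means inhibition at or above 50% relative to wild type and mutant plate controls; inactive means inhibition below 50%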;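 further: 0% = wild type cc124 cells in DMSO and 100% = ciliumless bld1 mutant cells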); details: Chlamydomonas reinhardtii gravitaxis, OD600 absorbance, 2 days; at 10 µM; stronger effect = higher value
[10] = measured here: cell density z-score
[11] = measured here: nuclear c-Myc green intensity z-score
[12] = measured here: nuclear pErk red intensity z-score, stronger effect = higher value

Sequence of Dual specificity protein phosphatase 6 (Homo sapiens) (Q16828 whole entry, looked up): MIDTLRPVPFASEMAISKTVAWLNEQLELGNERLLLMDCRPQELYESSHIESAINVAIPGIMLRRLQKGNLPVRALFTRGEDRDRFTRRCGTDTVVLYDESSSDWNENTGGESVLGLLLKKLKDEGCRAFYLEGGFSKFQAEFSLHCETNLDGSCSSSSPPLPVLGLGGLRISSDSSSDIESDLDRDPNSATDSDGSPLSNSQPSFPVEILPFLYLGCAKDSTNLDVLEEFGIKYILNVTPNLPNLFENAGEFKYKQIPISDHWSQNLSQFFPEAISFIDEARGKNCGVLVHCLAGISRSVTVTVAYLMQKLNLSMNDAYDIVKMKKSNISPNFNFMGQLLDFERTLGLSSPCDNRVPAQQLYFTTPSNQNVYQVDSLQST
Sequence of Voltage-gated potassium channel subunit beta-2 (Rattus norvegicus) (P62483 whole entry, looked up): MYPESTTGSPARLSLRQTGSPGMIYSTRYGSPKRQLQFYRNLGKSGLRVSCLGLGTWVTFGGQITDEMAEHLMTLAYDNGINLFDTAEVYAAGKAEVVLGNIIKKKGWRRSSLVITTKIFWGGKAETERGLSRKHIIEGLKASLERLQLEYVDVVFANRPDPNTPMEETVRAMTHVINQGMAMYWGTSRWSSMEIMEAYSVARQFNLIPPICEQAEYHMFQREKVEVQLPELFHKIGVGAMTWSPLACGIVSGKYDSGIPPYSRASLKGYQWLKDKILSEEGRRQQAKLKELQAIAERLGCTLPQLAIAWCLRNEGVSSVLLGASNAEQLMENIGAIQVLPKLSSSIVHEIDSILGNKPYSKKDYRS
Sequence of Muscarinic acetylcholine receptor M4 (Homo sapiens) (P08173 whole entry, looked up): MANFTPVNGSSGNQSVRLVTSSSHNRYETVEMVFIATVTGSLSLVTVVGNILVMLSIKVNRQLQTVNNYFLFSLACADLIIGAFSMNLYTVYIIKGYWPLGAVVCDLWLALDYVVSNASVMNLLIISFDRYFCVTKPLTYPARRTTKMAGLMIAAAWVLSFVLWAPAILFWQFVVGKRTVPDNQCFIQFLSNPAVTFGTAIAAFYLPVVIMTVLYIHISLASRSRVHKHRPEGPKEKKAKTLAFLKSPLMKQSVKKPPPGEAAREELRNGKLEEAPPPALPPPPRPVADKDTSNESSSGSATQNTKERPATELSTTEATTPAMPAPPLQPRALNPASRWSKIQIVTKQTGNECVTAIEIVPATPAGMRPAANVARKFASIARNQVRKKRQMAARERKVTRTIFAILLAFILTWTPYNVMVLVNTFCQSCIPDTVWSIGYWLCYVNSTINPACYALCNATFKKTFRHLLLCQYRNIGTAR

Structure (SMILES) | cell count [1] | inhibition [1] | inhibition [2] | nuclei count [2] | z-score [3, 10] | z-score [3, 11] | z-score [3, 12] | inhibition [4] | fluorescence slope [5] | NADPH fluorescence slope [6] | fluorescence slope [7] | outcome [8] | inhibition [9]
CC1(C)Cc2c(sc3ncn4nc(-c5ccco5)nc4c23)CO1 | 629 | 6.6% (inactive) | -31.6% (inactive) | 112% | -0.299 | 0.915 | -1.17 | -7.67% (inactive) | -0.432 (inactive) | -4.1e-05 (inactive) | 0.00512 (inactive) | inactive | 16.9% (inactive)
O=C(O)CSCC(=O)Nc1ccc(S(=O)(=O)N2CCCCC2)cc1 | 500 | -7.8% (inactive) | -62% (inactive) | 162% | 0.13 | -1.22 | 0.192 | -3.95% (inactive) | -0.424 (inactive) | -3.2e-05 (inactive) | 0.00479 (inactive) | inactive | -4.71% (inactive)
CC1(C)Cc2[nH]c(=O)c(C#N)cc2CS1 | 595 | -11.1% (inactive) | -93.7% (inactive) | 149% | 0.698 | -0.413 | 1.37 | -0.233% (inactive) | -0.435 (inactive) | -0.000124 (inactive) | 0.00467 (inactive) | inactive | 3.23% (inactive)
O=C1C=C(N2CCN(C3=CC(=O)CCC3)CC2)CCC1 | 493 | -0.4% (inactive) | 4.1% (inactive) | 100% | -1.82 | 2.6 | 0.89 | -0.233% (inactive) | -0.469 (inactive) | -6.9e-05 (inactive) | 0.00636 (inactive) | inactive | -18.9% (inactive)
COc1ccc(/C(O)=C2\C(=O)C(=O)N(c3cc(C)on3)C2c2ccccc2OC)cc1C (stereo unspecified) | 556 | -11.7% (inactive) | 9.9% (inactive) | 118% | -1.41 | -1.49 | -1.43 | -8.27% (inactive) | -0.473 (inactive) | -2.1e-05 (inactive) | 0.00597 (inactive) | inactive | -0.426% (inactive)
COc1cccc(C(=O)N2CCN(Cc3ccccn3)CC2)c1OC | 503 | -5.7% (inactive) | -70.6% (inactive) | 158% | -2.51 | 0.355 | 0.989 | -12.3% (inactive) | -0.466 (inactive) | -5.6e-05 (inactive) | 0.00645 (inactive) | inactive | 1.71% (inactive)
Cc1ccc(-n2[nH]c(C)c(C=Nc3cc(C)ccn3)c2=O)cc1 | 512 | 3% (inactive) | 4.6% (inactive) | 87.7% | -0.346 | -0.03 | 0.605 | -13.3% (inactive) | -0.459 (inactive) | -3.6e-05 (inactive) | 0.0056 (inactive) | inactive | 51.3% (active)
Cn1c(Cn2cnc(Cl)c2Cl)nc2ccccc21 | 583 | 0.2% (inactive) | -75.8% (inactive) | 138% | 0.873 | 1.34 | 0.561 | 12.8% (inactive) | -0.454 (inactive) | -8.5e-05 (inactive) | 0.00447 (inactive) | inactive | 21.9% (inactive)
Cn1c(=O)c2c(nc(Br)n2Cc2ccc3ccccc3c2)n(C)c1=O | 623 | -9.2% (inactive) | -12.5% (inactive) | 163% | -0.362 | -0.997 | 0.811 | -8.95% (inactive) | -0.5 (inactive) | -5.2e-05 (inactive) | 0.00605 (inactive) | inactive | 5.52% (inactive)
C=CCn1c(N)c(C(=O)Nc2ccccc2)c2nc3ccccc3nc21 | 628 | 9.1% (inactive) | -27.4% (inactive) | 121% | 1.06 | -1.1 | -0.334 | 9.07% (inactive) | -0.398 (inactive) | -1.8e-05 (inactive) | 0.00512 (inactive) | active; no signal in intestine only | 59.2% (active)
CN1CCc2c(C#N)c(N3CCCCC3)nc(NCc3ccccc3)c2C1 | 577 | -13.5% (inactive) | -93.5% (inactive) | 143% | 0.729 | -1.12 | 0.497 | -2.09% (inactive) | -0.422 (inactive) | -6.7e-05 (inactive) | 0.00359 (inactive) | inactive | 7.09% (inactive)
C=C(C)CC1N(c2cccc(OC)c2)C(=O)[C@@H]2C(C(=O)O)[C@H]3C=C[C@@]12O3 (stereo partly specified) | 628 | -15.4% (inactive) | 51.9% (inactive) | 182% | -0.541 | 1.19 | 1.46 | -7.28% (inactive) | -0.49 (inactive) | -7.9e-05 (inactive) | 0.00494 (inactive) | inactive | -0.618% (inactive)
CCC(NC(=O)Nc1ncccc1C)(C(F)(F)F)C(F)(F)F | 612 | 5.3% (inactive) | -36.6% (inactive) | 104% | 1.12 | 0.397 | -1.61 | 20.2% (inactive) | -0.508 (inactive) | -1.7e-05 (inactive) | 0.00598 (inactive) | inactive | 35.4% (inactive)
CCSc1nnc(NC(=O)C(C)(C(F)(F)F)C(F)(F)F)s1 | 664 | -10.9% (inactive) | -107% (inactive) | 183% | -1.16 | 0.962 | -1.02 | 1.9e-07% (inactive) | -0.49 (inactive) | -6.3e-05 (inactive) | 0.00486 (inactive) | inactive | 2.14% (inactive)
Cn1c(N2CCN(c3ccccn3)CC2)nc2c1c(=O)n(Cc1ccccc1Cl)c(=O)n2C | 738 | 4.2% (inactive) | -56.1% (inactive) | 177% | -0.827 | -0.0696 | 1.36 | 13.9% (inactive) | -0.465 (inactive) | -0.000144 (inactive) | 0.00667 (inactive) | inactive | 5.36% (inactive)
CCN(CC)Cc1c(O)ccc2c(C)c(CC(=O)OC)c(=O)oc12 | 660 | -1.4% (inactive) | 1.9% (inactive) | 145% | 0.613 | -0.319 | -0.573 | 2.71% (inactive) | -0.0165 (inactive) | -6.9e-06 (inactive) | 0.00599 (inactive) | inactive | 5.82% (inactive)
Cc1ccccc1-n1c(=O)/c(=C\c2ccco2)s/c1=C(/C#N)C(=O)Nc1ccccc1 | 677 | -5.8% (inactive) | -17.2% (inactive) | 151% | 0.299 | -0.624 | -0.976 | 9.37% (inactive) | -0.475 (inactive) | -4.4e-05 (inactive) | 0.00343 (inactive) | inactive | -0.051% (inactive)
COc1ccc(CCn2c(C)cc3c(c2=O)C(c2ccc4c(c2)OCO4)C(C#N)=C(N)O3)cc1OC (stereo unspecified) | 697 | -0.5% (inactive) | -141% (inactive) | 170% | 1.12 | 0.0675 | -1.33 | 9.61% (inactive) | -0.468 (inactive) | -4.4e-05 (inactive) | 0.00505 (inactive) | inactive | 5.67% (inactive)
COCCCNC(=O)c1c(N)n(/N=C/c2ccccn2)c2nc3ccccc3nc12 | 736 | 7.3% (inactive) | 5.4% (inactive) | 148% | 0.26 | 1.28 | 1.17 | -1.12% (inactive) | -0.424 (inactive) | -5.6e-05 (inactive) | 0.00553 (inactive) | inactive | 82.5% (active)
CCOC(=O)c1c(-c2cccs2)csc1NC(=O)c1ccncc1 | 469 | -0.7% (inactive) | -21.4% (inactive) | 128% | 0.172 | 0.303 | -0.644 | 4.37% (inactive) | -0.308 (inactive) | -2.8e-05 (inactive) | 0.00693 (inactive) | inactive | 12.5% (inactive)
CCOC(=O)CNC(=O)CCCCCC(=O)NCC(=O)OCC | 367 | -1.3% (inactive) | -27.8% (inactive) | 132% | -0.497 | 0.819 | 0.154 | 11.4% (inactive) | -0.431 (inactive) | -9.3e-05 (inactive) | 0.00362 (inactive) | inactive | 21.4% (inactive)
CC(C)OC(=O)c1c2nc3ccccc3nc2n2c1[nH]c(=O)c1ccccc12 | 519 | 4% (inactive) | -30.4% (inactive) | 96.9% | 1.31 | -1.51 | -0.702 | 16.5% (inactive) | -0.445 (inactive) | 2e-05 (inactive) | 0.069 (active) | inactive | 6.9% (inactive)
Cn1c(=O)c2c(nc(NCc3ccco3)n2Cc2ccccc2Cl)n(C)c1=O | 502 | -4.4% (inactive) | -15.6% (inactive) | 92.2% | 0.653 | -0.74 | 0.354 | 12.8% (inactive) | -0.463 (inactive) | -2.4e-05 (inactive) | 0.00464 (inactive) | inactive | -9.48% (inactive)
O=C(CN1CCc2[nH]c3ccccc3c2C1)N1CCCCC1 | 538 | 3.2% (inactive) | -91.5% (inactive) | 124% | -1.09 | -0.293 | -0.987 | 3.42% (inactive) | -0.446 (inactive) | -8.6e-05 (inactive) | 0.00512 (inactive) | inactive | -5.72% (inactive)
CCOC(=O)N1CCN(C2OC(=O)c3ccccc32)CC1 (stereo unspecified) | 380 | 0.8% (inactive) | -125% (inactive) | 146% | -0.546 | -0.533 | -0.506 | 24.4% (inactive) | -0.459 (inactive) | -0.000295 (inactive) | 0.00469 (inactive) | inactive; toxic | 14% (inactive)
COCc1[nH]nc2c1C(c1sccc1C)C(C#N)=C(N)O2 (stereo unspecified) | 569 | -7.1% (inactive) | -22.2% (inactive) | 170% | 1.09 | -0.767 | 0.181 | 8.31% (inactive) | -0.488 (inactive) | -2.8e-05 (inactive) | 0.00573 (inactive) | inactive | 0.653% (inactive)
O=C(OCCN1CCOCC1)c1ccc2c(c1)OCCO2 | 644 | -12.8% (inactive) | 1.7% (inactive) | 180% | 0.036 | 0.0112 | 0.434 | -9.53% (inactive) | -0.473 (inactive) | -6.5e-05 (inactive) | 0.00543 (inactive) | inactive | -3.31% (inactive)
